Source: publication PMC8911105 (Journal of Pharmaceutical Investigation, 2022)
Like-named read-outs stand apart in the source and are kept apart here.

Key:
[1] = Body weight of rats during 1,25; assay type: in vivo, rat; details: after pretreatment with 1,25(OH)2D3 2.56 nmol/kg/day for four days
rat OCTN1 (rOCTN1) = test: RT-qPCR of rOCTN1 mRNA expression in organs of 1,25; assay type: in vivo; details: for Decrease in rOCTN1 mRNA expression level compared to control rats: 2.56 nmol/kg/day i.p. for four days, normalized to GAPDH
[2] = humans; oral administration; ref Cheah et al. [2017]; cited from earlier work
[3] = assay type: in vivo, rat
Procedure, shortened: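 After four days of 1,25(OH)2D3 pretreatment, rats under ip Zoletil/Rompun (20 mg/kg) had femoral vein and artery cannulated. Aqueous ergothioneine (2 mg/mL) was given at 2 mg/kg IV. Plasma was sampled 0–1,440 min with heparinized-saline replacement. Plasma and urine were diluted 50- and 100-fold with 1% BSA for LC-MS/MS. AUC, CL, Vss and MRT came from non-compartmental analysis. Kp fold change was exogenous over basal Kp.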

[4] = mice; oral administration; ref Kato et al. [2010]; cited from earlier work
[5] = Basal level of endogenous ergothioneine in plasma, urine and tissues; assay type: in vivo, rat; details: for Decrease in Kp of basal endogenous ergothioneine after 1,25(OH)2D3 pretreatment: treated vs control
Procedure, shortened: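 Rats got 1,25(OH)2D3 2.56 nmol/kg/day for four days, with no ergothioneine given. Tail-vein blood (0.3 mL) was drawn 30 min before each dose and at the same time on days 5–6. Urine was collected over 24 h from day 5 to 6, and seven tissues were taken on day 6. LC-MS/MS was run with a 2–10,000 ng/mL calibration (LLOQ 2 ng/mL). n = 5 control, 6 treated; means ± SD; unpaired two-tailed t-test.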

[6] = 2 mg/kg IV, 1,25(OH)2D3-treated rats
[7] = brain, 1,25(OH)2D3-treated rats
[8] = heart, 1,25(OH)2D3-treated rats
[9] = kidney, 1,25(OH)2D3-treated rats
[10] = muscle, 1,25(OH)2D3-treated rats
[11] = spleen, 1,25(OH)2D3-treated rats

## C=C1/C(=C\C=C2/CCC[C@]3(C)[C@@H]([C@H](C)CCCC(C)(C)O)CC[C@@H]23)C[C@@H](O)C[C@@H]1O [1,25(OH)2D3, 1α,25-dihydroxyvitamin D3]
[1]
  Weight gain compared with control rats: significantly lower
Rat OCTN1 (rOCTN1); brain
  Decrease in rOCTN1 mRNA expression level compared to control rats: 27%
Rat OCTN1 (rOCTN1); kidney
  Decrease in rOCTN1 mRNA expression level compared to control rats: 77%
Rat OCTN1 (rOCTN1); other tissues, such as the liver, spleen, and heart
  Change in rOCTN1 mRNA levels: no significant changes

## C[N+](C)(C)[C@@H](Cc1c[nH]c(=S)[nH]1)C(=O)[O-] [ergothioneine, l-ergothioneine]
[2]
  Urinary recovery of ergothioneine: < 4%
[3]; [6]
  CL: 0.1136 ± 0.044 L/h/kg
  MRT: 33.50 ± 20.07 h
  Urinary recovery of ergothioneine within 24 h: 1.08%
  Vss: 3.298 ± 0.959 L/kg
[3]; 2 mg/kg IV, 1,25(OH)2D3-treated rats (n = 6)
  AUC∞: 1198 ± 457 µg·min/mL
[3]; 2 mg/kg IV, control rats
  CL: 0.2237 ± 0.104 L/h/kg
  MRT: 27.11 ± 17.31 h
  Urinary recovery of ergothioneine within 24 h: 3.89%
  Vss: 4.82 ± 1.291 L/kg
[3]; 2 mg/kg IV, control rats (n = 7)
  AUC∞: 647.5 ± 327.5 µg·min/mL
[3]; 2 mg/kg IV, treated vs control
  Decrease in total clearance in 1,25(OH)2D3-treated rats: 49%
  Increase in AUC∞ in 1,25(OH)2D3-treated rats: 85%
[3]; [7]
  Tissue partition coefficient (Kp), IV exogenous ergothioneine: 2.909 ± 0.448
[3]; brain, control rats
  Tissue partition coefficient (Kp), IV exogenous ergothioneine: 4.799 ± 1.199
[3]; [8]
  Tissue partition coefficient (Kp), IV exogenous ergothioneine: 39.88 ± 10.04
[3]; heart, control rats
  Tissue partition coefficient (Kp), IV exogenous ergothioneine: 81.04 ± 37.23
[3]; kidney, 1,25(OH)2D3-treated group
  Fold change of Kp (exogenous versus endogenous basal): 3.70 fold
[3]; [9]
  Tissue partition coefficient (Kp), IV exogenous ergothioneine: 76.12 ± 47.89
[3]; kidney, control group
  Fold change of Kp (exogenous versus endogenous basal): 3.13 fold
[3]; kidney, control rats
  Tissue partition coefficient (Kp), IV exogenous ergothioneine: 190.7 ± 59.4
[3]; liver, 1,25(OH)2D3-treated rats (n = 6), 24 h after 2 mg/kg IV
  Tissue partition coefficient (Kp), IV exogenous ergothioneine: 237.3 ± 82.8
[3]; liver, control rats (n = 5), 24 h after 2 mg/kg IV
  Tissue partition coefficient (Kp), IV exogenous ergothioneine: 407.8 ± 113.9
[3]; lung, 1,25(OH)2D3-treated rats
  Tissue partition coefficient (Kp), IV exogenous ergothioneine: 38.61 ± 8.48
[3]; lung, control rats
  Tissue partition coefficient (Kp), IV exogenous ergothioneine: 57.37 ± 14.60
[3]; [10]
  Tissue partition coefficient (Kp), IV exogenous ergothioneine: 10.25 ± 3.90
[3]; muscle, control rats
  Tissue partition coefficient (Kp), IV exogenous ergothioneine: 19.43 ± 8.95
[3]; [11]
  Tissue partition coefficient (Kp), IV exogenous ergothioneine: 21.89 ± 2.34
[3]; spleen, control rats
  Tissue partition coefficient (Kp), IV exogenous ergothioneine: 70.56 ± 17.46
[4]
  Urinary recovery of ergothioneine: < 4%
[5]; 1,25(OH)2D3-treated group
  Cumulative amount of ergothioneine excreted in urine for 24 h (basal, endogenous): 1880 ng
[5]; 1,25(OH)2D3-treated group, third day to sixth day of pretreatment
  Basal plasma level of endogenous ergothioneine compared with control: significantly increased
[5]; [7]
  Tissue partition coefficient (Kp), basal endogenous ergothioneine: 1.587 ± 0.929
[5]; brain, control rats
  Tissue partition coefficient (Kp), basal endogenous ergothioneine: 3.585 ± 0.447
[5]; control group
  Cumulative amount of ergothioneine excreted in urine for 24 h (basal, endogenous): 3858 ng
[5]; [8]
  Tissue partition coefficient (Kp), basal endogenous ergothioneine: 22.25 ± 15.27
[5]; heart, control rats
  Tissue partition coefficient (Kp), basal endogenous ergothioneine: 34.59 ± 7.01
[5]; [9]
  Tissue partition coefficient (Kp), basal endogenous ergothioneine: 20.56 ± 11.88
[5]; kidney, control rats
  Tissue partition coefficient (Kp), basal endogenous ergothioneine: 60.85 ± 10.93
[5]; kidneys
  Decrease in Kp of basal endogenous ergothioneine after 1,25(OH)2D3 pretreatment: 66.2%
[5]; liver, 1,25(OH)2D3-treated rats (n = 6)
  Tissue partition coefficient (Kp), basal endogenous ergothioneine: 106.7 ± 62.3
[5]; liver, control rats (n = 5)
  Tissue partition coefficient (Kp), basal endogenous ergothioneine: 224.4 ± 53.9
[5]; liver
  Decrease in Kp of basal endogenous ergothioneine after 1,25(OH)2D3 pretreatment: 52.4%
[5]; lung, 1,25(OH)2D3-treated rats
  Tissue partition coefficient (Kp), basal endogenous ergothioneine: 17.75 ± 11.47
[5]; lung, control rats
  Tissue partition coefficient (Kp), basal endogenous ergothioneine: 30.67 ± 6.68
[5]; [10]
  Tissue partition coefficient (Kp), basal endogenous ergothioneine: 4.471 ± 3.279
[5]; muscle, control rats
  Tissue partition coefficient (Kp), basal endogenous ergothioneine: 8.385 ± 1.141
[5]; muscle
  Decrease in Kp of basal endogenous ergothioneine after 1,25(OH)2D3 pretreatment: 46.7%
[5]; [11]
  Tissue partition coefficient (Kp), basal endogenous ergothioneine: 15.22 ± 7.87
[5]; spleen, control rats
  Tissue partition coefficient (Kp), basal endogenous ergothioneine: 42.50 ± 14.19
[5]; spleen
  Decrease in Kp of basal endogenous ergothioneine after 1,25(OH)2D3 pretreatment: 64.2%
